Experiment [1] has as its target T1, Mitogen-activated protein kinase kinase kinase 12 (Homo sapiens, UniProt Q12852).
T1 sequence (Q12852 whole entry): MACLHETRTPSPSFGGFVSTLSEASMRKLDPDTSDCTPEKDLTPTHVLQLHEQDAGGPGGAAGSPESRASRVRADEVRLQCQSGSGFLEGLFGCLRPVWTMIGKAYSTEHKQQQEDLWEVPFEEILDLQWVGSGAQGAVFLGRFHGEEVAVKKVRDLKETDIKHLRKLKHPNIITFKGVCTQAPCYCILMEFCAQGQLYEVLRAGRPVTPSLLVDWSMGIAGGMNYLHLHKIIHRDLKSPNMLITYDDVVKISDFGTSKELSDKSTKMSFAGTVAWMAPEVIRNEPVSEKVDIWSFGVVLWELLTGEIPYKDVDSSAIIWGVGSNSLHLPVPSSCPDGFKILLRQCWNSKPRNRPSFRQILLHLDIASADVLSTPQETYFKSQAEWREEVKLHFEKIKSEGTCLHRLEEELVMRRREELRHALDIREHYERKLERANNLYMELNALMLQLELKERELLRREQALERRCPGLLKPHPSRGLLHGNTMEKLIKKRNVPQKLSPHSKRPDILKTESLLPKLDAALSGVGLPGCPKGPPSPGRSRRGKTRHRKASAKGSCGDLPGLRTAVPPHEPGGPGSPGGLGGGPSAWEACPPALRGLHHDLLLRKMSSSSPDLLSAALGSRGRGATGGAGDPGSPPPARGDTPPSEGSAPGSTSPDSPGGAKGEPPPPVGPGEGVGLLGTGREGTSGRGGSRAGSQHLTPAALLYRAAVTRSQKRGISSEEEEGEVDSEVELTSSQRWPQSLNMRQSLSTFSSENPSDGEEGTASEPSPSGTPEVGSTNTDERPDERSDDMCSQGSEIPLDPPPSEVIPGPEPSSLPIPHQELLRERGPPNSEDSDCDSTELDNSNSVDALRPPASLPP
Nature of the experiment: Inhibition of human DLK transfected in HEK293 cells assessed as JNK phosphorylation after 5.5 hrs by Hoechst-33342 staining-based assay. It is filed as cell-based.

Experiment [2] addresses T1, Mitogen-activated protein kinase kinase kinase 12. Put plainly: Inhibition of DLK (unknown origin).
A short description of experiment [3]: Neuroprotective activity in E14.5 rat embryo DRG neurons. It is filed as functional. The conditions noted are these: drg neuron. The gist of the method: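 DRG neurons freshly dissected from E14.5 rat embryos, plated at 1200−2000 cells/well on an astrocyte monolayer in DMEM/F12 with N3 supplement, 0.18% glucose and 25 ng/mL NGF. 200 μM uridine and 100 μM 5-fluorodeoxyuridine added next day. Cultured 4 days before axon degeneration assay. IC50 reported.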

Structures are written as SMILES.

As a reminder, the IC50 is the concentration that gives 50% inhibition. Usually Ki stands for a measure of affinity in units of concentration, obtained from inhibition or displacement. Higher therefore signals a looser hold on the target.

Consider `N#Cc1ccnc(Nc2cc(C3CCOCC3)cc(N3CCC(F)(F)C3)n2)c1`, for which the IC50 in experiment [1] is 70 nM. For the same compound, affinity in experiment [2] was put at a Ki of 0.9 nM.

In the case of `Cc1nc(Nc2ccccn2)cc(C2CCCN(C(=O)c3ccccc3)C2)n1` (racemic), the Ki in experiment [2] was 942 nM.

On to `CC(=O)N1CCC(c2cc(Nc3cc(C(F)(F)F)ccn3)nc(N3CCC(F)(F)C3)n2)CC1`, for which, in experiment [1], the IC50 worked out at 300 nM. In experiment [2], this compound had a Ki of 33 nM.

For `Cc1nc(Nc2cc(C3CC3)ccn2)cc(C2CCCN(C(=O)c3ccccc3)C2)n1` (racemic), the IC50 in experiment [1] is 486 nM. The same compound registered a Ki in experiment [2] of 18 nM.

In the case of `Cc1ccnc(Nc2cc(C3CCCN(C(=O)c4ccccc4)C3)nc(C)n2)c1` (racemic), in experiment [1], the 50% inhibitory concentration (IC50) amounted to 767 nM. In experiment [2], this compound returned a Ki of 85 nM.

For the compound `FC(F)(F)c1ccnc(Nc2cc(C3CCCNC3)nc(N3CCCC3)n2)c1` (stereo not drawn), the IC50 in experiment [1] was 109 nM. For the same compound, the affinity in experiment [2] corresponds to a Ki of 7 nM.

For `CC(C)(O)c1cc(Nc2cc(C#N)ccn2)nc(N2CCC(F)(F)C2)c1`, the IC50 in experiment [1] was 125 nM; in experiment [3] it was 401 nM. This compound also came in with an inhibition constant Ki in experiment [2] of 5 nM.

In experiment [2], `CC(=O)N1CCC(c2cc(Nc3cc(C(F)(F)F)ccn3)nc(N3CCOCC3)n2)CC1` registered a Ki of 431 nM.

As to `CC(=O)N1CCC(c2cc(Nc3cc(C(F)(F)F)ccn3)nc(N3CCC(F)(F)C3)c2)CC1`, the half-inhibitory concentration (IC50) in experiment [1] worked out at 69 nM; in experiment [3] it was 171 nM. The same compound returned a Ki in experiment [2] of 1 nM.

Turning to `Cc1cc(C2CCN(C3COC3)CC2)cc(Nc2cc(C#N)ccn2)n1`, the IC50 in experiment [1] was 1600 nM.

For `COC1CN(c2cc(C3CCN(C4COC4)CC3)cc(Nc3cc(C#N)ccn3)n2)C1`, the IC50 in experiment [1] worked out at 233 nM; in experiment [3], 697 nM. The same compound yielded a Ki in experiment [2] of 8 nM.

For the compound `N#Cc1ccnc(Nc2cc(C3(C#N)CCOCC3)cc(N3CCC(F)(F)C3)n2)c1`, in experiment [1], the IC50 amounted to 79 nM. Further, the Ki in experiment [2] turned out to be 5 nM.

For `COc1ccnc(Nc2cc(C3CCCN(C(=O)c4ccccc4)C3)nc(C)n2)c1` (racemic), the IC50 in experiment [1] amounted to 1000 nM. In experiment [2], this compound displayed a Ki of 57 nM.

On to `Cc1nc(Nc2ncc(C)s2)cc(C2CCCN(C(=O)c3ccccc3)C2)n1` (racemic), for which the IC50 in experiment [1] is 641 nM. For the same compound, the Ki in experiment [2] was 35 nM.

As for `N#Cc1ccnc(Nc2cc(C3CCN(C4COC4)CC3)cc(N3CCC3)n2)c1`, the half-inhibitory concentration (IC50) in experiment [1] was found to be 141 nM; in experiment [3] it was 448 nM. This compound gave a Ki in experiment [2] of 8 nM.

`CC(=O)N1CCC(c2cc(Nc3cc(C#N)ccn3)nc(N3CCC(F)(F)C3)c2)CC1` came in with an IC50 in experiment [3] of 180 nM. The compound further showed a Ki in experiment [2] of 25 nM.

With `Cc1nc(Nc2cc(C(C)C)ccn2)cc(C2CCCN(C(=O)c3ccccc3)C2)n1` (racemic), in experiment [1], the IC50 worked out at 1300 nM. In experiment [2], this compound yielded a Ki of 4 nM.

Regarding `CCc1cc(C2CCN(C3COC3)CC2)cc(Nc2cc(C#N)ccn2)n1`, the half-inhibitory concentration (IC50) is 213 nM in experiment [1] and 916 nM in experiment [3].

In the case of `N#Cc1ccnc(Nc2cc(C3CN(C4COC4)C3)cc(N3CCC(F)(F)C3)n2)c1`, the figures for the 50% inhibitory concentration (IC50) in experiment [1] and in experiment [3] were 57 nM and 99 nM, respectively. Further, in experiment [2], the Ki worked out at 0.7 nM.

Consider `Cc1nc(Nc2cc(C(F)(F)F)ccn2)cc(C2CCCNC2)n1` (racemic), for which affinity in experiment [2] was put at a Ki of 725 nM.

As to `FC1(F)CCN(c2nc(Nc3cc(C(F)(F)F)ccn3)cc(C3CCOCC3)n2)C1`, the IC50 in experiment [1] was found to be 440 nM. This compound also gave a Ki in experiment [2] of 41 nM.

As for `Cc1nc(Nc2cc(C#N)ccn2)cc(C2CCCN(C(=O)c3ccccc3)C2)n1` (racemic), the IC50 in experiment [1] worked out at 1000 nM. Further, the Ki in experiment [2] was 90 nM.

In experiment [2], `CC(=O)N1CCC(c2cc(Nc3cc(C(F)(F)F)ccn3)nc(N3CC(F)(F)C3)n2)CC1` registered an inhibition constant Ki of 166 nM.

For `Cc1nc(Nc2cc(C(F)(F)F)ccn2)cc(C2CCCN(C(=O)c3ccccc3)C2)n1` (racemic), the IC50 in experiment [1] worked out at 229 nM. For the same compound, in experiment [2], the Ki stood at 24 nM.

`CC(C)(C#N)c1cc(Nc2cc(C#N)ccn2)nc(N2CCC(F)(F)C2)c1`: in experiment [1], the concentration for half-maximal inhibition (IC50) came out at 193 nM. Moreover, the Ki in experiment [2] is 14 nM.

`N#Cc1ccnc(Nc2cc(C3CCN(C4COC4)CC3)cc(C3CC3)n2)c1`: the IC50 is 62 nM in experiment [1] and 155 nM in experiment [3]. In addition, in experiment [2], the Ki was 1 nM.

With `FC1(F)CCN(c2nc(Nc3cc(C(F)(F)F)ccn3)cc(C3CCCNC3)n2)C1` (stereo not drawn), the half-maximal inhibitory concentration (IC50) in experiment [1] came to 408 nM. This compound returned a Ki in experiment [2] of 7 nM.

On to `N#Cc1ccnc(Nc2cc(C3CCN(C4COC4)CC3)cc(OC3CCC3)n2)c1`, for which the figures for the IC50 in experiment [1] and in experiment [3] were 64 nM and 46 nM, respectively. The same compound gave a Ki in experiment [2] of 0.2 nM.
